Source: ChEMBL document CHEMBL4270522, “Halogenated trimethoprim derivatives as multidrug-resistant Staphylococcus aureus therapeutics” (Bioorg Med Chem, 2018)
≈ marks a conversion by molar mass, not a printed value.

Tests used:
Staphylococcus aureus [1] = assay: Synergistic antibacterial activity against hospital-associated methicillin-resistant Staphylococcus aureus COL assessed as fractional inhibitory concentration index in presence of sulfamethoxazole after 18 hrs by broth microdilution-based checkerboard titration assay; type: functional
Staphylococcus aureus [2] = assay: Bactericidal activity against hospital-associated methicillin-resistant Staphylococcus aureus COL preincubated for 20 hrs followed by agar plating and measured after 18 to 20 hrs; type: functional
Method in brief: (§1)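 MBC taken from broth microdilution (final about 10^5 CFU/mL, Mueller-Hinton broth, 37 °C for 20 h). Clear wells (basal optical density) were spread on TSA plates and incubated at 37 °C for 18–20 h. The lowest concentration giving no colonies is reported. At least triplicate.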

Staphylococcus aureus [3] = assay: Antibacterial activity against methicillin-susceptible Staphylococcus aureus ATCC 29213 after 20 hrs by CLSI microdilution assay; type: functional; settings: ATCC 29213, 20 h
Staphylococcus aureus [4] = assay: Antibacterial activity against methicillin-resistant Staphylococcus aureus USA300 after 20 hrs by CLSI microdilution assay; type: functional; settings: USA300, 20 h
Staphylococcus aureus [5] = assay: Synergistic antibacterial activity against methicillin-resistant Staphylococcus aureus USA300 in presence of sulfamethoxazole after 20 hrs by broth microdilution-based checkerboard titration assay; type: functional
Staphylococcus aureus [6] = assay: Antibacterial activity against hospital-associated methicillin-resistant Staphylococcus aureus COL after 20 hrs by CLSI microdilution assay; type: functional
Staphylococcus aureus [7] = assay: Potentiation of sulfamethoxazole-mediated antibacterial activity against methicillin-susceptible Staphylococcus aureus ATCC 29213 assessed as sulfamethoxazole MIC after 20 hrs by CLSI microdilution assay (reference value: 100 microg/ml); type: functional; settings: ATCC 29213, 20 h
Staphylococcus aureus [8] = assay: Potentiation of sulfamethoxazole-mediated antibacterial activity against hospital-associated methicillin-resistant Staphylococcus aureus COL assessed as sulfamethoxazole MIC after 20 hrs by CLSI microdilution assay (reference value: 200 microg/ml); type: functional
Staphylococcus aureus [9] = assay: Bactericidal activity against methicillin-resistant Staphylococcus aureus USA300 preincubated for 20 hrs followed by agar plating and measured after 18 to 20 hrs; type: functional; method in brief: as §1
Staphylococcus aureus [10] = assay: Antibacterial activity against hospital-associated methicillin-resistant Staphylococcus aureus COL at 5 ug after 18 to 20 hrs by CLSI disk diffusion assay; type: functional; settings: read-out: DIZ
Method in brief: (§2)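 Disk diffusion on 4 mm Mueller-Hinton agar swabbed with about 10^8 CFU/mL suspension in PBS; 6 mm paper disk loaded with 5 µg compound in DMSO; 37 °C ambient air for 18–20 h; diameter of the complete inhibition zone measured in mm with callipers from the plate back; at least three independent experiments, mean with standard error; 6 mm means no inhibition.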

Staphylococcus aureus [11] = assay: Synergistic antibacterial activity against methicillin-susceptible Staphylococcus aureus ATCC 29213 in presence of sulfamethoxazole after 20 hrs by broth microdilution-based checkerboard titration assay; type: functional
Staphylococcus aureus [12] = assay: Synergistic antibacterial activity against methicillin-susceptible Staphylococcus aureus ATCC 29213 assessed as fractional inhibitory concentration index in presence of sulfamethoxazole after 18 hrs by broth microdilution-based checkerboard titration assay; type: functional
Staphylococcus aureus [13] = assay: Synergistic antibacterial activity against hospital-associated methicillin-resistant Staphylococcus aureus COL in presence of sulfamethoxazole after 20 hrs by broth microdilution-based checkerboard titration assay; type: functional
Staphylococcus aureus [14] = assay: Bactericidal activity against methicillin-susceptible Staphylococcus aureus ATCC 29213 preincubated for 20 hrs followed by agar plating and measured after 18 to 20 hrs; type: functional
Method in brief: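 Broth microdilution per CLSI guideline. Compounds diluted 2-fold in MHB from 100 mM DMSO stocks. Inoculum ~10^5 CFU/mL final, from overnight TSB culture diluted in PBS. Plates incubated at 37 °C. Wells without growth by optical density spread on TSA and incubated at 37 °C. MBC is the lowest concentration giving no colonies. At least triplicate.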

Staphylococcus aureus [15] = assay: Antibacterial activity against methicillin-resistant Staphylococcus aureus USA300 at 5 ug after 18 to 20 hrs by CLSI disk diffusion assay; type: functional; settings: read-out: DIZ; method in brief: as §2
A549 = assay: Cytotoxicity against human A549 cells after 24 to 48 hrs by fluorescence-based assay; type: cell-based
Method in brief: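 A549 cells, ~10^4 per well in DMEM, given 2-fold serial dilutions of compound (DMSO stock diluted in DMEM). Incubated at 37 °C, 5% CO2. PrestoBlue added for 1 h, then fluorescence read at excitation 535 nm and emission 610 nm as a measure of viable cells.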

Staphylococcus aureus [16] = assay: Synergistic antibacterial activity against methicillin-resistant Staphylococcus aureus USA300 assessed as fractional inhibitory concentration index in presence of sulfamethoxazole after 18 hrs by broth microdilution-based checkerboard titration assay; type: functional
Staphylococcus aureus [17] = assay: Potentiation of sulfamethoxazole-mediated antibacterial activity against methicillin-resistant Staphylococcus aureus USA300 assessed as sulfamethoxazole MIC after 20 hrs by CLSI microdilution assay (reference value: 100 microg/ml); type: functional; settings: USA300, 20 h
Staphylococcus aureus [18] = assay: Antibacterial activity against methicillin-susceptible Staphylococcus aureus ATCC 25923 at 5 ug after 18 to 20 hrs by CLSI disk diffusion assay; type: functional; settings: read-out: DIZ
Method in brief: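 Mueller-Hinton agar, 4 mm deep, swabbed with PBS-diluted overnight TSB culture (~10^8 CFU/mL). Paper disk (6 mm) loaded with compound in DMSO, incubated 37 °C in ambient air. Complete inhibition zone diameter read from plate back with callipers; 6 mm means no inhibition. At least three independent experiments, mean with standard error.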

| SMILES | fractional inhibitory concentration index (FICI) (Staphylococcus aureus [1]) | MBC (Staphylococcus aureus [2]) [µg/mL] | MIC (Staphylococcus aureus [3]) [µg/mL] | MIC (Staphylococcus aureus [4]) [µg/mL] | FIC (Staphylococcus aureus [5]) | MIC (Staphylococcus aureus [6]) [µg/mL] | MIC (Staphylococcus aureus [7]) [µg/mL] | MIC (Staphylococcus aureus [8]) [µg/mL] | MBC (Staphylococcus aureus [9]) [µg/mL] | zone of inhibition at 5 µg/disc (Staphylococcus aureus [10]) [mm] | FIC (Staphylococcus aureus [11]) | fractional inhibitory concentration index (FICI) (Staphylococcus aureus [12]) | FIC (Staphylococcus aureus [13]) | MBC (Staphylococcus aureus [14]) [µg/mL] | zone of inhibition at 5 µg/disc (Staphylococcus aureus [15]) [mm] | IC50 (A549) [µM] | fractional inhibitory concentration index (FICI) (Staphylococcus aureus [16]) | MIC (Staphylococcus aureus [17]) [µg/mL] | zone of inhibition at 5 µg/disc (Staphylococcus aureus [18]) [mm] |
| --- | --- | --- | --- | --- | --- | --- | --- | --- | --- | --- | --- | --- | --- | --- | --- | --- | --- | --- | --- |
| COc1cc(Cc2cnc(N)nc2N)cc(Cl)c1OC | 0.12 | 10 (≈ 33.9 µM) | 1.25 (≈ 4.24 µM) | 2.5 (≈ 8.48 µM) | 0.06 | 5 (≈ 17 µM) | 6.25 | 12.5 | 2.5 (≈ 8.48 µM) | 6 | 0.06 | 0.12 | 0.06 | 1.25 (≈ 4.24 µM) | 18.1 | 467 | 0.12 | 6.25 | 15.1 |
| COc1cc(Cc2cnc(N)nc2N)cc(Br)c1OC | 0.12 | 5 (≈ 14.7 µM) | 1.25 (≈ 3.69 µM) | 1.25 (≈ 3.69 µM) | 0.06 | 5 (≈ 14.7 µM) | 6.25 | 12.5 | 1.25 (≈ 3.69 µM) | 6 | 0.06 | 0.12 | 0.06 | 1.25 (≈ 3.69 µM) | 20.4 | 321 | 0.18 | 6.25 | 17.4 |
| COc1cc(Cc2cnc(N)nc2N)cc(I)c1OC | 0.12 | 5 (≈ 12.9 µM) | 1.25 (≈ 3.24 µM) | 1.25 (≈ 3.24 µM) | 0.06 | 2.5 (≈ 6.47 µM) | 3.13 | 12.5 | 1.25 (≈ 3.24 µM) | 6 | 0.03 | 0.09 | 0.06 | 1.25 (≈ 3.24 µM) | 22.8 | 266 | 0.12 | 6.25 | 21 |
